In ChEMBL document CHEMBL1145071, “Oxindole-based compounds are selective inhibitors of Plasmodium falciparum cyclin dependent protein kinases” (J Med Chem, 2003) one finds IC50 data, which are given here for 26 compounds.

Test [1] has as its target T1, Protein kinase Pfmrk (Plasmodium falciparum, UniProt P90584).
T1 sequence (P90584 whole entry): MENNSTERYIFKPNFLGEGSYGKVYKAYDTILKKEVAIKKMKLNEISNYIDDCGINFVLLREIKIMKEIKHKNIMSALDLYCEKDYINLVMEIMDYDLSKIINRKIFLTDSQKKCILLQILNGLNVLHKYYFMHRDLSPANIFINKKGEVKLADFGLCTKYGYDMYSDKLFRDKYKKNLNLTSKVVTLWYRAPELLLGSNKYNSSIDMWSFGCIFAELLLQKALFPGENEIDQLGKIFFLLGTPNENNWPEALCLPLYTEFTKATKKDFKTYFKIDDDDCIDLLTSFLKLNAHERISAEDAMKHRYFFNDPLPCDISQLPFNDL
In words: Inhibitory activity against Plasmodium falciparum cyclin dependent protein kinase, Pfmrk.

Test [2] relates to Plasmodium falciparum. In words: Inhibitory activity against Plasmodium falciparum W2. It counts as functional, organism-based. An outline of the steps: (§1)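 Cultured D6 (chloroquine-sensitive) and W2 (chloroquine-resistant) clones in A+ red cells, 6% hematocrit, 10% human serum, 90% N2/5% O2/5% CO2. Cultures at 3% parasitemia with at least 70% rings placed in drug-precoated wells for 24 h. [3H]-hypoxanthine then added for a further 18 h; uptake counted after harvest. IC50 from four-parameter nonlinear regression.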

Test [3] deals with Plasmodium falciparum. The test can be described thus: Inhibitory activity against Plasmodium falciparum D6. In kind it is functional, organism-based. In a few lines:
as §1

Test [4] concerns the target PFPK5(P.falciparum) (Plasmodium falciparum, UniProt P61075). The test can be described thus: Inhibition of Plasmodium falciparum cyclin dependent protein kinase, PfPK5.
In test [5] the target is Cyclin-dependent kinase 1/cyclin B (Homo sapiens, UniProt P06493). The test can be described thus: Inhibition of human Cyclin-dependent kinase 1 cyclin B. In kind it is protein-complex assay.

Sequence of PFPK5(P.falciparum) (P61075 whole entry, looked up): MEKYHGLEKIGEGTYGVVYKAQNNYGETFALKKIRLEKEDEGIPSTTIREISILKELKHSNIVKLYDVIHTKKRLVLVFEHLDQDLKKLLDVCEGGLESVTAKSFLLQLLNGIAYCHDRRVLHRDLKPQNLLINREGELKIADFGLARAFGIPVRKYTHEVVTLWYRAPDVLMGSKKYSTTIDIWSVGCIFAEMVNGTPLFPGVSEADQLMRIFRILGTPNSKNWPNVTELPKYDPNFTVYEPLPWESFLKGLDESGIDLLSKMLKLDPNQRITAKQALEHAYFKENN

`C/N=C/c1c(O)[nH]c2ccccc12`: the IC50 in test [1] was above 57 µM.
Turning to `CC[C@H](CO)Nc1nc(NCc2ccccc2)c2ncn(C(C)C)c2n1` [SELICICLIB], the IC50 was 28 µM in test [2], above 1000 µM in test [1] and 33 µM in test [3].
For the compound `Cc1ccc(C(=O)/C=C2/C(=O)Nc3ccc(Br)cc32)cc1`, the IC50 in test [4] is 120 µM; in test [2], above 14.6 µM; in test [1] it was 2.9 µM; in test [3], above 14.6 µM; in test [5] it was 29 µM.
On to `O=C1Cc2c([nH]c3ccc([N+](=O)[O-])cc23)-c2ccccc2N1` [ALSTERPAULLONE], for which the IC50 was determined as 4.3 µM in test [2], 51 µM in test [1] and 4.3 µM in test [3].
Regarding `O=C1Nc2ccccc2/C1=C\c1ccc(O)cc1`, the half-inhibitory concentration (IC50) in test [1] was above 42 µM.
`O=C1Nc2ccccc2/C1=C\c1ccc(C(F)(F)F)cc1` yielded an IC50 in test [1] of 4.3 µM.
For `Cn1cnc2c(NCc3ccccc3)nc(NCCO)nc21` [OLOMOUCINE], the IC50 in test [2] is 8 µM; in test [1] it was above 1000 µM; in test [3], 2.7 µM.
Compound `N#C/C(C(N)=O)=C1\C(=O)Nc2ccccc21` yielded an IC50 in test [1] of 24 µM. That is a double-digit micromolar value.
For the compound `COC(=O)[C@@]1(Cc2ccc(O)c(CC=C(C)C)c2)OC(=O)C(O)=C1c1ccc(O)cc1` [BUTYROLACTONE I], the IC50 in test [2] amounted to 11.7 µM; in test [1], 94 µM; in test [3], 11.7 µM.
Turning to `CC(C)(C)C(=O)/C=C1/C(=O)Nc2ccccc21`, in test [1], the IC50 is above 44 µM.
As to `CN[C@@H]1C[C@H]2O[C@@](C)([C@@H]1OC)n1c3ccccc3c3c4c(c5c6ccccc6n2c5c31)C(=O)NC4` (single isomer, unassigned) [STAUROSPORINE], the IC50 in test [2] was found to be 0.15 µM; in test [1], 4 µM; in test [3] it was 0.19 µM.
In test [1], `COc1cc2ncnc(Nc3cccc(O)c3)c2cc1OC` yielded an IC50 of 168 µM.
For the compound `O=C1NC(=S)S/C1=C1\C(=O)Nc2ccc(F)cc21`, the IC50 in test [1] was above 19 µM.
Turning to `O=C1Cc2c([nH]c3ccc(Br)cc23)-c2ccccc2N1` [KENPAULLONE], the figures for the IC50 in test [2], in test [1] and in test [3] were 3.8 µM, 15 µM and 3.8 µM, respectively.
With `O=C1Nc2ccccc2/C1=C\c1ccc(Cl)cc1`, the IC50 in test [1] is above 37 µM.
For `O=C1Nc2ccc(Br)cc2/C1=C/C(=O)c1ccccc1`, the IC50 in test [4] was 120 µM; in test [2], above 15.2 µM; in test [1], 3.1 µM; in test [3], above 15.2 µM; in test [5], 30 µM.
With `O=C1Nc2ccccc2/C1=C/C(=O)c1ccc(Br)cc1`, the IC50 was 130 µM in test [4]; above 15.2 µM in test [2]; 3.5 µM in test [1]; above 15.2 µM in test [3]; 12 µM in test [5].
Regarding `CC(=O)/C=C1/C(=O)Nc2ccccc21`, in test [1], the IC50 was above 37 µM.
Take `O=C1Nc2ccccc2/C1=C\C(=O)c1ccccc1`: the half-inhibitory concentration (IC50) in test [4] is 150 µM; in test [2], above 20 µM; in test [1], 4 µM; in test [3] it was above 20 µM; in test [5] it was above 16 µM.
Turning to `O=Nc1c(-c2c(O)[nH]c3ccccc23)[nH]c2ccccc12` [INDIRUBIN-3-MONOXIME], the results for the IC50 in test [2], in test [1] and in test [3] were 1.1 µM, 30 µM and 0.6 µM, respectively.
The compound `O=C1Nc2ccccc2/C1=C\C1CCCCN1` (configuration not stated) displayed an IC50 in test [1] above 21 µM.
Consider `O=C1Nc2ccc(Br)cc2/C1=C\C(=O)c1ccc(F)cc1`, for which the IC50 in test [4] is 190 µM; in test [2], above 14.4 µM; in test [1], 1.4 µM; in test [3], above 14.4 µM; in test [5] it was 29 µM.
In the case of `O=C1Nc2ccccc2/C1=C\c1c(Cl)cccc1Cl`, the IC50 in test [1] was found to be 17 µM.
Take `CC(C)[C@H](CO)Nc1nc(Nc2cccc(Cl)c2)c2ncn(C(C)C)c2n1` [PURVALANOLA]: the figures for the IC50 in test [2], in test [1] and in test [3] were 9.2 µM, 26 µM and 2.6 µM, respectively.
In test [1], `CCOC(=O)/C(C#N)=C1/C(=O)Nc2ccccc21` yielded an IC50 of 41.7 µM. In other words, the double-digit micromolar range.
Same read-out and setting: to `COc1ccc2c(c1)/C(=C1/SC(=S)NC1=O)C(=O)N2` belongs 17.1 µM.

The term IC50 denotes the concentration that inhibits the measured activity by half. Low values mean greater potency in that assay, high ones weaker potency in that assay.
